Results on one compound are retold here after ChEMBL document CHEMBL3797150, “Lupeol Isolated from Sorbus commixta Suppresses 1α,25-(OH)2D3-Mediated Osteoclast Differentiation and Bone Loss in Vitro and in Vivo” (J Nat Prod, 2016).

Series [1] concerns the target Transcription factor p65 (Mus musculus) (UniProt Q04207). In words: Downregulation of RANKL-induced p65 phosphorylation in mouse bone marrow macrophages at 5 to 20 uM after 30 mins by Western blot analysis in presence of M-CSF.
The nature of series [2]: Cytotoxicity against mouse calvarial osteoblasts assessed as cell viability at 1 to 20 uM after 2 to 4 days by MTT assay. It counts as cell-based. Particulars: calvarial osteoblast. A digest of the protocol: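 Primary calvarial osteoblasts from 1–2-day-old newborn mice (serial collagenase/dispase digests, fractions 2–5) exposed to 1, 5, 10, 20 μM for 2 days, or kept for at least 4 days with medium changed every 2–3 days; viability by MTT. Mean ± SD of three independent experiments.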

Series [3] relates to Calvarial osteoblast. Description: Effect on 1alpha,25-(OH)2D3-induced M-CSF mRNA expression in mouse calvarial osteoblasts at 5 and 10 uM after 24 hrs by RT-PCR method. In kind it is functional, cell-based. Summed up:
(§1)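 Calvarial osteoblasts from newborn mice grown 24 h in α-MEM with 10% FBS and 0.1 μM 1α,25-(OH)2D3, with or without compound. Total RNA reverse-transcribed, then PCR for RANKL (587 bp), OPG (720 bp), M-CSF (516 bp) and GAPDH (452 bp) as control. Products run on 2% agarose with ethidium bromide; three independent experiments.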

Series [4] in a line: Downregulation of RANKL-induced ERK phosphorylation in mouse bone marrow macrophages after 15 mins by Western blot analysis in presence of M-CSF. A digest of the protocol:
(§2)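 Bone marrow macrophages from tibiae of 4–6-week ICR males, taken as cells adherent after 16–20 h in 50 ng/mL M-CSF. Treated with compound plus RANKL for 15 min, then lysed; phospho and total ERK, JNK and p38 detected by Western blot with ECL.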

Series [5] deals with primary calvarial osteoblasts (Mus musculus). In words: Induction of primary calvarial osteoblasts differentiation assessed as alkaline phosphatase activity at 1 to 20 uM using p-nitrophenyl phosphate as substrate after 7 to 14 days in presence of 1alpha,25-(OH)2D3.
A short description of series [6]: Downregulation of RANKL-induced p38 MAPK phosphorylation in mouse bone marrow macrophages after 15 mins by Western blot analysis in presence of M-CSF. A digest of the protocol: as §2
The subject of series [7] is Mus musculus. Description: Decrease in 1alpha,25-(OH)2D3-induced OPG levels in hypercalcemic C57BL/6 mouse serum at 5 to 100 ug/kg/day for 5 days. It counts as functional, organism-based.
Series [8] deals with T1, NF-kappa-B inhibitor alpha (Mus musculus) (UniProt Q9Z1E3).
T1 sequence (whole entry): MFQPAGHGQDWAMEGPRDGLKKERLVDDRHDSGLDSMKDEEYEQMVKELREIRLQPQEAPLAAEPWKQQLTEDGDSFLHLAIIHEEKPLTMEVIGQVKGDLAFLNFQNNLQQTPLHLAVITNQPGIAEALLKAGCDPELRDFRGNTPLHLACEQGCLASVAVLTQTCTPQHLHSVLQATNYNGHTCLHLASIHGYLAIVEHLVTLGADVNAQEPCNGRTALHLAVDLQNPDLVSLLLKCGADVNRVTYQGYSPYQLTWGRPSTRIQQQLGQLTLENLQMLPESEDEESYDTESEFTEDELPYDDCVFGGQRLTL
Description: Downregulation of RANKL-induced IkappaB alpha phosphorylation in mouse bone marrow macrophages at 5 to 20 uM after 30 mins by Western blot analysis in presence of M-CSF.

Series [9] is described as follows: Downregulation of RANKL-induced JNK phosphorylation in mouse bone marrow macrophages after 15 mins by Western blot analysis in presence of M-CSF. Summed up: as §2
Series [10] in a line: Downregulation of 1alpha,25-(OH)2D3-induced RANKL mRNA expression in mouse calvarial osteoblasts at 5 and 10 uM after 24 hrs by RT-PCR method. In kind it is functional, cell-based. The settings on record: Calvarial osteoblast. Summed up: as §1
Series [11] relates to Calvarial osteoblast. Description: Inhibition of 1alpha,25-(OH)2D3-induced osteoclasts differentiation in mouse calvarial osteoblasts cocultured with mouse bone marrow macrophages incubated for 6 days by TRAP staining based microscopy. It counts as functional, cell-based. Summed up:
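Bone marrow cells (1 × 10^7) cocultured 6 days with calvarial osteoblasts (1 × 10^6) in α-MEM with 10% FBS and 0.1 μM 1α,25-(OH)2D3. Cells fixed in formaldehyde and ethanol–acetone, then TRAP-stained; TRAP-positive cells with three or more nuclei counted as osteoclasts.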

Series [12] deals with Calvarial osteoblast. In words: Effect on 1alpha,25-(OH)2D3-induced OPG mRNA expression in mouse calvarial osteoblasts at 5 and 10 uM after 24 hrs by RT-PCR method. In kind it is functional, cell-based. A digest of the protocol:
as §1

The test system of series [13] is primary calvarial osteoblasts (Mus musculus). Description: Induction of primary calvarial osteoblasts differentiation assessed as […] in alkaline phosphatase activity using p-nitrophenyl phosphate as substrate at 10 to 20 uM after 4 days.
A short description of series [14]: Downregulation of RANKL-induced c-fos levels in mouse bone marrow macrophages at 5 to 20 uM after 24 hrs by Western blot analysis in presence of M-CSF. It counts as functional, cell-based. Particulars: Macrophage. A digest of the protocol:
(§3)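 Bone marrow macrophages made with 50 ng/mL M-CSF, exposed to compound and RANKL for 24 h; c-Fos and NFATc1 protein by Western blot, β-actin as loading control, ECL detection.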

Series [15] is filed under the species Mus musculus. Description: Decrease in 1alpha,25-(OH)2D3-induced calcium levels in hypercalcemic C57BL/6 mouse serum at […] for […]. In kind it is functional, organism-based. Summed up: (§4)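 C57BL/6 males, 6 weeks old, groups of five; 1α,25-(OH)2D3 given subcutaneously on three consecutive days, then PBS or compound at 25 or 100 μg/kg/day for 3 days; sacrifice on day 8. Serum calcium and phosphate by colorimetric kits, RANKL by ELISA; mean ± SD, Student's t test.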

A short description of series [16]: Downregulation of RANKL-induced NFATc1 levels in mouse bone marrow macrophages at 5 to 20 uM after 24 hrs by Western blot analysis in presence of M-CSF. The settings on record: Macrophage. In kind it is functional, cell-based. A digest of the protocol: as §3
Series [17] deals with Osteoclast. Description: Induction of disruption of 1alpha,25-(OH)2D3/PGE2-induced F-actin ring formation in mouse osteoclasts obtained from coculturing mouse calvarial osteoblasts with mouse bone marrow macrophages at 20 uM after 48 hrs by Alexa Fluor 488-conjugated phalloidin staining based fluorescence microscopy. It counts as functional, cell-based. A digest of the protocol:
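Bone marrow cells and calvarial osteoblasts cocultured 6–7 days on collagen with 0.1 μM 1α,25-(OH)2D3 or 10 μM PGE2; mature osteoclasts released with 0.2% collagenase (37 °C, 30 min). Treated 48 h, fixed in paraformaldehyde, F-actin rings stained with Alexa Fluor 488-phalloidin and viewed by fluorescence microscopy at 100×.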

The species entered for series [18] is Mus musculus. In words: Decrease in 1alpha,25-(OH)2D3-induced phosphate levels in hypercalcemic C57BL/6 mouse serum at […]/day […]. In kind it is functional, organism-based. Summed up: as §4
The species entered for series [19] is Mus musculus. Description: Decrease in 1alpha,25-(OH)2D3-induced RANKL levels in hypercalcemic C57BL/6 mouse serum at […] […] by ELISA method. In kind it is functional, organism-based. Summed up:
as §4

For series [20], the target named is Transcription factor p65 (Mus musculus) (UniProt Q04207). In words: Downregulation of RANKL-induced p65 nuclear translocation in mouse bone marrow macrophages at 5 to 20 uM after 30 mins by Western blot analysis in presence of M-CSF.
Chain of Transcription factor p65 (Mus musculus) (Q04207 whole entry): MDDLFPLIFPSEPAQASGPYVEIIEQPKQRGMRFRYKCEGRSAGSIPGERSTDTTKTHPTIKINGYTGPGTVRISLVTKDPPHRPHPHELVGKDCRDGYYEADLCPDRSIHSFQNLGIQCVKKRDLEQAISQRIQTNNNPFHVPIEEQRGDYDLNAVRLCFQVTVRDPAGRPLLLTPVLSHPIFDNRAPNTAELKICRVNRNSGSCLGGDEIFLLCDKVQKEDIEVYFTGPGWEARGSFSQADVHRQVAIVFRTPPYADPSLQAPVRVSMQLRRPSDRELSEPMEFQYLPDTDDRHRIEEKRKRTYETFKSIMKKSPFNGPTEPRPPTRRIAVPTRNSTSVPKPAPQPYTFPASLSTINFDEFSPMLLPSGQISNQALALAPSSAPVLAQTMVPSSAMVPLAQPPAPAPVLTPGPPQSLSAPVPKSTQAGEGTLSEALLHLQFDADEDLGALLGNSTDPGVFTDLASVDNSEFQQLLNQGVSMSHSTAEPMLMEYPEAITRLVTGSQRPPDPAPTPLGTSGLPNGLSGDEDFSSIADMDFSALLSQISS
In series [21] the test system is Osteoclast. Description: Inhibition of bone resorption in mouse osteoclasts obtained from coculturing mouse calvarial osteoblasts with mouse bone marrow macrophages assessed as inhibition of pit formation at 20 uM after 48 hrs by Mayer's hematoxylin staining based light microscopy. In kind it is functional, cell-based. Summed up: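 Mature osteoclasts from collagen-gel cocultures (0.1 μM 1α,25-(OH)2D3 or 10 μM PGE2; collagenase release) replated on dentin slices with compound for 48 h. Cells removed, slices stained with Mayer's hematoxylin, pits counted per slice by light microscopy at 100×; three independent experiments.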

Calls of active or inactive are those of the source. The rule behind the calls is not given here.

In the case of `C=C(C)[C@@H]1CC[C@]2(C)CC[C@]3(C)[C@H](CC[C@@H]4[C@@]5(C)CC[C@H](O)C(C)(C)[C@@H]5CC[C@]43C)[C@@H]12` [LUPEOL], the result in series [1], in series [8], in [10], in series [13], in series [14] and in [16] was Active. Also, the outcome in series [17] and in series [19] was Active. Also, the Activity entry in series [2] was “Non-toxic”. Besides, the result in series [3], in series [5], in series [7], in series [12], in [15] and in [18] was inactive. Also, the inhibition result in series [4] and in series [6] was “Dose-dependent effect” in each case. In addition, the inhibition result in series [9] is “inactive”. In addition, the inhibition result in series [11], in series [20] and in series [21] was “Active” in each case.
